INS promoter act: activators of insulin promoter-driven GFP, primary screen, imaging, TRM-6 cells (human fetal islet line), eGFP reporter, cell count; plate-scaled: unstimulated 0, stimulated control 100; activation, % at 2 µM; 130,000 tested, 0.81% active;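 active means activation at 2 µM above a set limit, confirmed on inspection of the cell images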;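 further: share of cells whose green reporter signal exceeds an intensity cutoff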
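Assay system: TRM-6 insulin promoter–eGFP reporter cells / Input: 1,000 cells per well / Medium: Low-glucose (5.5 mM) medium with tamoxifen / Also added: tamoxifen inducer, 0.75 µM, in seeding medium / Timing: overnight tamoxifen, then two-day compound incubation at 37 °C / Signal: automated fluorescence imaging of paraformaldehyde-fixed, Hoechst-counterstained cells, green channel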
Active calls of the source: *; [ ] = dose if it differs, or a comment. Many of the other results were omitted from the sample, so hits are more common in it than they were.

SMILES	INS promoter act
O=C(NCc1ccco1)C1CCCN1S(=O)(=O)c1ccc2ccccc2c1 (stereo not drawn)	-5.7
O=C(O)c1ccccc1-c1nc(-c2ccccc2)c(-c2ccccc2)[nH]1	289.5*
O=S(=O)(c1ccc(NC(=S)NCCC(c2ccccc2)c2ccccc2)cc1)N1CCOCC1	4.8
Cc1ccc(CNC(=O)C(CCC(N)=O)NC(=O)OCc2ccccc2)cc1 (stereo not drawn)	5.3
O=C1NC(=S)S/C1=C/c1ccc(N2CCOCC2)o1	140.6
COc1cc(C(=O)Nc2ccccn2)cc(OC)c1OC	9.5
OC(COc1cccc(OCC(O)CN2CCOCC2)c1)CN1CCOCC1 (stereo not drawn)	50.0
COc1cc(C(=O)Nc2ccc3c(c2)OCCO3)ccc1OC(F)F	-3.2
COc1cc(/C=C(\C#N)c2nc3ccccc3n2C)cc(OC)c1O	478.6*
COc1ccccc1C/C(N)=N/O	0.0
CCOC(=O)C1=C(CSc2nc(-c3ccccc3)ccc2C#N)OC(N)=C(C#N)C1c1ccc(OC)cc1 (stereo not drawn)	83.7*
FC(F)(F)Oc1ccc(NC(=S)NCCCN2CCOCC2)cc1	2.4
Cc1cc(OCC(=O)N2CCOCC2)cc2oc(=O)c3ccccc3c12	423.5*
COCC(=O)Nc1nc(-c2ccc(C)cc2)c(C)s1	314.0
CC[n+]1c(/C=C/C=C/N(C(C)=O)c2ccccc2)sc2cc(OC)ccc21	270.4*
C=CCn1c(SCC(=O)N2N=C(c3ccco3)CC2c2ccco2)nnc1-c1ccncc1 (stereo not drawn)	3.3
O=C(CN1C(=O)NC2(CCCCCC2)C1=O)N1CCN(S(=O)(=O)c2ccc(Cl)cc2)CC1	4.7
O=C(NCCCN1CCOCC1)c1cc(-c2ccccc2)on1	31.8
Cc1c(OCc2ccccc2)c(=O)ccn1Cc1ccc(Cl)cc1	6.5
Cc1occc1-c1nnc(SCC(=O)NCCc2ccccc2)n1C(C)c1ccccc1 (stereo not drawn)	9.4
O=C1OCCC1Sc1ncnc2sccc12 (stereo not drawn)	-2.7
COc1cccc(NC(=S)N(CCCN2CCOCC2)C(C)c2cc3cccc(OC)c3o2)c1 (stereo not drawn)	258.8*
CCCCN1C(=O)C(CC(=O)NCC)SC1=Nc1ccccc1 (stereo not drawn)	450.0*
COc1cc(OC)c(CNC2CCCCCC2)cc1Br	0.0
CCOC(=O)c1c(NC(=O)c2ccc(Cl)cc2)csc1C	-9.7
SMILES	INS promoter act
CC(C)Cc1ccc(C(C)C(=O)O)cc1 (stereo not drawn)	4.5
CCn1ncc(Cl)c1C(=O)NC(=S)Nc1c(C)cc(C)cc1[N+](=O)[O-]	292.9*
Cc1ccc(NS(=O)(=O)c2cccc(C(=O)Nc3cc(C)on3)c2)cc1	368.8*
Cc1ccc(NC(=O)CSCC(=O)Nc2ccc(N3CCOCC3)c(Cl)c2)cc1	0.0
CCOc1ccc(C(=O)N(Cc2ccc(OC)cc2)Cc2cc3cc(OC)ccc3[nH]c2=O)cc1	-9.4
Cc1ccc2sc(-c3ccc(NC(=O)/C=C\C(=O)O)cc3)nc2c1	-2.7
CCOC(=O)N(NC(=O)C(O)(C(C)C)C(C)C)c1ccccc1	111.8*
COc1ccc(Cl)cc1NC(=O)c1ccco1	-6.1
O=C(NCCc1ccccc1)c1ccc(-c2ccccc2C(F)(F)F)o1	4.8
CS(=O)(=O)N(CC(=O)NCCSCc1ccccc1)c1ccc2c(c1)OCO2	203.7*
CC(=O)N1CCc2cc(S(=O)(=O)NCCC(=O)NC3CCCc4ccccc43)ccc21 (stereo not drawn)	243.8
O=C(NC1CCCCC1)C(c1cccs1)N(C(=O)c1ccccn1)c1ccccc1 (stereo not drawn)	179.3
Cc1ccc(CCNC(=O)C2CCN(c3nn4c(=O)cc(C)nc4s3)CC2)cc1	107.7
Cc1ccc(-c2nnn(CC(=O)N(c3ccccc3)C(C(=O)NC(C)(C)C)c3cccs3)n2)o1 (stereo not drawn)	100.0
O=C1S/C(=C/c2ccc(N3CCOCC3)o2)C(=O)N1Cc1ccc(F)cc1	5.7
CCOc1ccc(NC(=O)c2cccc(OC(=S)N3CCOCC3)c2)cc1	-7.1
Cc1c(N=C/C=C2/N(C)c3ccccc3C2(C)C)c(=O)n(-c2ccccc2)n1C	30.4
O=C1C(=Cc2cccs2)C(=O)c2ccccc21	-6.9
Nc1c(C(=O)Nc2nccs2)sc2nc(-c3cccs3)cc(C(F)(F)F)c12	181.7*[may fluoresce]
CC1CCN(S(=O)(=O)c2ccc(C(=O)Nc3nnc(-c4ccccn4)o3)cc2)CC1	136.4
COC(=O)CNC(=O)CN1C(=O)N(c2cccc(Cl)c2)C(N(O)C(=O)Nc2cccc(Cl)c2)C1(C)C (stereo not drawn)	2.6
COc1ccc(-c2nc3cc(NC(=O)c4ccc5c(c4)OCO5)ccc3o2)cc1	-9.1
CSc1ccc(OC2CCCCC2NS(=O)(=O)c2ccc(Cl)cc2)cc1 (stereo not drawn)	-100.0
Cc1cc(NC(=O)c2ccccc2NS(=O)(=O)c2c(C)c(C)cc(C)c2C)no1	3.8
CSc1nsc(SCC(=O)N2CCCCC2)n1	-6.7
SMILES	INS promoter act
CCOc1ccc2nc(NCCNC(=O)C(C)C)c(C)cc2c1	9.4
Cc1[nH]c(=O)[nH]c(=O)c1/C=N/NC(=O)[C@@H](NC(=O)OC(C)(C)C)C(C)C	0.0
Cc1ccc(S(=O)(=O)/C(C#N)=C/c2c(N3CCC(C(N)=O)CC3)nc3ccccn3c2=O)cc1	3.6
O=S(=O)(c1ccc2ccccc2c1)N(CC(O)CN1CCOCC1)c1ccccc1 (stereo not drawn)	-8.7
COc1ccccc1N1CCN(C(CNS(=O)(=O)c2ccc(C)cc2)c2cccnc2)CC1 (stereo not drawn)	75.7*
O=C(CN1CCN(S(=O)(=O)c2ccc(Br)cc2)CC1)Nc1ccc(F)cc1F	136.4*
COc1cccc(C2C3CN(C)CC=C3C(C#N)=C(N)C2(C#N)C#N)c1OC (stereo not drawn)	147.2*
CC(c1n[nH]c(=S)n1-c1ccc(F)cc1)N1CCCCC1 (stereo not drawn)	2.4
CCOc1cc(N(CC)CC)ccc1/C=C(/C#N)c1nc2ccccc2[nH]1	233.3*
COc1ccc2occ(NC(C)=O)c2c1	-4.3
NS(=O)(=O)c1ccc(NN=C2CCCCC2)c([N+](=O)[O-])c1	-3.8
CCCCNC(=O)/C(=C/c1ccccc1)NC(C)=O	2.0
O=C(N/N=C/c1ccc(Br)cc1)c1ccccc1-n1cccc1	5.9
COc1ccccc1CNC(=O)Cn1cccc1	-2.7
CC1CCc2sc(C(=O)N/N=C/c3ccc([N+](=O)[O-])cc3)cc2C1 (stereo not drawn)	-6.5
CN=CC1=C(O)C(C(=O)OC)C(C)(C)CC1=O (stereo not drawn)	3.7
CC(=O)c1sc(Nc2nc(C)cc(C)n2)nc1C	-7.1
CCCCCC/C(=N\NS(C)(=O)=O)c1ccccc1	0.0
Cc1cccc(C(=O)NC(=S)Nc2ccc(N3CCOCC3)cc2)c1	8.3
CCN1C(=O)CC2(C[N+]3(C)CCC2CC3)C1=O (stereo not drawn)	6.7
O=S(=O)(c1ccc(Br)s1)N1CCN(c2ccccc2)CC1	575.0*
Cc1ccc(NC(=O)CCC(=O)OCC(F)(F)C(F)F)cc1	80.6*
Nc1cc(Cl)ccc1C(=O)OCC(=O)NC1CCS(=O)(=O)C1 (stereo not drawn)	5.3
CCOc1ccc(C(CC(=O)O)n2cnnn2)cc1 (stereo not drawn)	9.1
CC(C)Cn1c(Cc2ccccc2)n[nH]c1=S	0.0
Cc1noc(C)c1C(=O)N1CCCC1	4.2
COc1ccc([N+](=O)[O-])cc1NC(=O)CSc1nc(C)c(C)c(C)n1	-3.4

Source: PubChem BioAssay (Columbia University Molecular Screening Center)
